In test [1] the test system is Rattus norvegicus. As to the kind of experiment: Effect on in vivo accumulation of […] was measured in rat corpus striatum at 22(Micromol/kg) dose. The format is functional. A digest of the protocol:
(§1)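 Rats not pretreated with reserpine received test drug (hydrochloride or hydrobromide salt) sc in the neck region 60 min before death. NSD 1015 decarboxylase inhibitor (100 mg/kg, i.e., 573 μmol/kg, ip) was given 30 min before decapitation. Brain was dissected on ice. Tissue was homogenized in 0.1 M perchloric acid with α-methyl-DOPA internal standard. Analytes were quantified by ion-pair reversed-phase HPLC-electrochemical detection. Values are means ± SEM, n = 3-7 per treated group.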

In test [2] the test system is Rattus norvegicus. As to the kind of experiment: Effect on in vivo accumulation of dopamine(DA) was measured in rat limbic system at 2.2 (umol/kg) dose. Type of test: functional. A digest of the protocol:
(§2)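 Non-reserpinized rats got the test drug sc in the neck (5 mL/kg) 60 min before death, and NSD 1015 (573 µmol/kg ip) 30 min before death. After decapitation, the limbic system was dissected on ice, frozen and homogenized in 0.1 M perchloric acid with α-methyl-DOPA internal standard. DA was measured by ion-pair reversed-phase HPLC with electrochemical detection. Data are mean ± SEM (controls n=17-19, treated 3-7), analysed by ANOVA/Dunnett.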

Test [3] has as its target T1, 5-hydroxytryptamine receptor 1A (Rattus norvegicus, UniProt P19327).
T1 sequence (P19327 whole entry): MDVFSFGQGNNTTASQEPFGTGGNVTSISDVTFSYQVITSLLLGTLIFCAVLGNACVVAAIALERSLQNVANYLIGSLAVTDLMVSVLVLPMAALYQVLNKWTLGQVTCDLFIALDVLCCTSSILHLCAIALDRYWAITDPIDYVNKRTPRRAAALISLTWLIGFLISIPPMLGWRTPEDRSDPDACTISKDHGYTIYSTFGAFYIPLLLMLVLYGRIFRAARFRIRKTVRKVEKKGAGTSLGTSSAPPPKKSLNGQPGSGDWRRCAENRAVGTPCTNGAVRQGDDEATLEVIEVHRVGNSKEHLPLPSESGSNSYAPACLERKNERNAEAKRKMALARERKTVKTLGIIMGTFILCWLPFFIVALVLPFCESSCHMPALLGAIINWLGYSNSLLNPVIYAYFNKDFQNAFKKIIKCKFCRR
As to the kind of experiment: Inhibitory activity tested in vitro at 5-hydroxytryptamine 1A receptor binding site in rat. A digest of the protocol:
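Competition binding used rat brain membranes washed in 50 mM Tris-HCl pH 7.4, preincubated 10 min at 37 °C to remove 5-HT, and used at 10 mg wet tissue/mL. Assay: 1 nM [3H]-8-OH-DPAT, 3 mM CaCl2, 100 µM pargyline, 15 min at 37 °C, then filtration on PEI-treated filters. Nonspecific binding was set with 10 µM 5-HT. IC50 came from four-parameter logistic regression, mean ± SEM of N experiments.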

Test [4] has as its system Rattus norvegicus. Description: Effect on in vivo accumulation of DOPA was measured in rat limbic system at 2.2 (umol/kg) dose. Type of test: functional. In short, it runs like this:
as §1

Test [5] has as its system Rattus norvegicus. Description: Effect on in vivo accumulation of 5-HTP was measured in rat corpus striatum at 22(umol/kg) dose. Type of test: functional. In short, it runs like this:
as §1

Test [6] relates to Rattus norvegicus. Description: Effect on in vivo accumulation of dopamine(DA) was measured in rat limbic system at 22(Micromol/kg) dose. Type of test: functional. A digest of the protocol:
as §2

Test [7] relates to Rattus norvegicus. As to the kind of experiment: Effect on in vivo accumulation of DOPA was measured in rat limbic system at 22(Micromol/kg) dose. The format is functional. In short, it runs like this: as §1
Test [8] relates to Rattus norvegicus. As to the kind of experiment: Effect on in vivo accumulation of 5-HTP was measured in rat corpus striatum at 2.2 (umol/kg) dose. Type of test: functional. A digest of the protocol:
as §1

The test system of test [9] is Rattus norvegicus. As to the kind of experiment: Effect on in vivo accumulation of […] was measured in rat corpus striatum at 2.2 (umol/kg) dose. Type of test: functional. A digest of the protocol: as §1
In test [10] the test system is Rattus norvegicus. Description: Effect on in vivo accumulation of 5-HTP was measured in rat limbic system at 22(Micromol/kg) dose. Type of test: functional. A digest of the protocol: as §1
Test [11] concerns Rattus norvegicus. As to the kind of experiment: Effect on in vivo accumulation of DOPA was measured in rat corpus striatum at 22(Micromol/kg) dose. Type of test: functional. A digest of the protocol:
as §1

Test [12] deals with Rattus norvegicus. Description: Effect on in vivo accumulation of DOPA was measured in rat corpus striatum at 2.2 (umol/kg) dose. The format is functional. In short, it runs like this:
as §1

Test [13] has as its system Rattus norvegicus. Description: Effect on in vivo accumulation of 5-HTP was measured in rat limbic system at 2.2 (umol/kg) dose. The format is functional. A digest of the protocol: as §1
Test [14] concerns Rattus norvegicus. As to the kind of experiment: Effect on in vivo accumulation of DOPA was measured in rat limbic system at 43(Micromol/kg) dose. The format is functional. In short, it runs like this:
as §1

Test [15] relates to Rattus norvegicus. Description: Effect on in vivo accumulation of DOPA was measured in rat corpus striatum at 43(Micromol/kg) dose. The format is functional. A digest of the protocol:
as §1

For test [16], the system named is Rattus norvegicus. As to the kind of experiment: Effect on in vivo accumulation of 5-HTP was measured in rat limbic system at 43(Micromol/kg) dose. Type of test: functional. In short, it runs like this:
as §1

For test [17], the system named is Rattus norvegicus. Description: Effect on in vivo accumulation of […] was measured in rat corpus striatum at 43(Micromol/kg) dose. The format is functional. In short, it runs like this: as §1
The test system of test [18] is Rattus norvegicus. Description: Effect on in vivo accumulation of dopamine(DA) was measured in rat limbic system at 43(Micromol/kg) dose. The format is functional. In short, it runs like this: as §2
In test [19] the test system is Rattus norvegicus. As to the kind of experiment: Effect on in vivo accumulation of 5-HTP was measured in rat corpus striatum at 43(umol/kg) dose. The format is functional. A digest of the protocol: as §1
Test [20] deals with Rattus norvegicus. Description: Effect on in vivo accumulation of […] was measured in rat corpus striatum at 50(Micromol/kg) dose. Type of test: functional. In short, it runs like this: as §1
Test [21] concerns Rattus norvegicus. Description: Effect on in vivo accumulation of DOPA was measured in rat limbic system at 25(Micromol/kg) dose. The format is functional. In short, it runs like this:
as §1

Test [22] has as its system Rattus norvegicus. Description: Effect on in vivo accumulation of […] was measured in rat corpus striatum at 2.5 (umol/kg) dose. Type of test: functional. In short, it runs like this:
as §1

The subject of test [23] is Rattus norvegicus. As to the kind of experiment: Effect on in vivo accumulation of 5-HTP was measured in rat limbic system at 50(Micromol/kg) dose. Type of test: functional. A digest of the protocol:
as §1

Test [24] deals with Rattus norvegicus. Description: Effect on in vivo accumulation of 5-HTP was measured in rat limbic system at 25(Micromol/kg) dose. The format is functional. A digest of the protocol: as §1
Test [25] deals with Rattus norvegicus. Description: Effect on in vivo accumulation of DOPA was measured in rat corpus striatum at 2.5 (umol/kg) dose. The format is functional. A digest of the protocol: as §1
For test [26], the system named is Rattus norvegicus. As to the kind of experiment: Effect on in vivo accumulation of DOPA was measured in rat corpus striatum at 25(Micromol/kg) dose. The format is functional. In short, it runs like this:
as §1

Test [27] concerns Rattus norvegicus. As to the kind of experiment: Effect on in vivo accumulation of dopamine(DA) was measured in rat limbic system at 2.5 (umol/kg) dose. The format is functional. In short, it runs like this:
as §2

Test [28] relates to Rattus norvegicus. As to the kind of experiment: Effect on in vivo accumulation of 5-HTP was measured in rat corpus striatum at 50(umol/kg) dose. The format is functional. A digest of the protocol: as §1
Test [29] concerns Rattus norvegicus. Description: Effect on in vivo accumulation of 5-HTP was measured in rat corpus striatum at 2.5(umol/kg) dose. The format is functional. In short, it runs like this:
as §1

The test system of test [30] is Rattus norvegicus. Description: Effect on in vivo accumulation of 5-HTP was measured in rat limbic system at 2.5 (umol/kg) dose. The format is functional. In short, it runs like this: as §1
Test [31] relates to Rattus norvegicus. Description: Effect on in vivo accumulation of DOPA was measured in rat corpus striatum at 50(Micromol/kg) dose. The format is functional. In short, it runs like this: as §1
For test [32], the system named is Rattus norvegicus. As to the kind of experiment: Effect on in vivo accumulation of dopamine(DA) was measured in rat limbic system at 50(Micromol/kg) dose. Type of test: functional. A digest of the protocol: as §2
In test [33] the test system is Rattus norvegicus. As to the kind of experiment: Effect on in vivo accumulation of 5-HTP was measured in rat corpus striatum at 25 (umol/kg) dose. Type of test: functional. In short, it runs like this:
as §1

In test [34] the test system is Rattus norvegicus. Description: Effect on in vivo accumulation of […] was measured in rat corpus striatum at 25(Micromol/kg) dose. The format is functional. In short, it runs like this: as §1
Test [35] deals with Rattus norvegicus. As to the kind of experiment: Effect on in vivo accumulation of DOPA was measured in rat limbic system at 2.5 (umol/kg) dose. The format is functional. In short, it runs like this:
as §1

The test system of test [36] is Rattus norvegicus. Description: Effect on in vivo accumulation of DOPA was measured in rat limbic system at 50(Micromol/kg) dose. Type of test: functional. A digest of the protocol:
as §1

The subject of test [37] is Rattus norvegicus. Description: Effect on in vivo accumulation of dopamine(DA) was measured in rat limbic system at 25(Micromol/kg) dose. Type of test: functional. In short, it runs like this:
as §2

Our source for the Activity and IC50 values is ChEMBL document CHEMBL1124127, “Central dopaminergic and 5-hydroxytryptaminergic effects of C3-methylated derivatives of 8-hydroxy-2-(di-n-propylamino)tetralin” (J Med Chem, 1988).

Regarding `CCCN(CCC)[C@H]1Cc2c(O)cccc2C[C@@H]1C` (stereo in doubt; (+)-11), the Activity with Rattus norvegicus [1] was less than 4089 ng/g; with Rattus norvegicus [2], 1067 ng/g; in the test with Rattus norvegicus [4], 389 ng/g; in the test with Rattus norvegicus [5], less than 56.4 ng/g; in the test with Rattus norvegicus [6] it was less than 839 ng/g; in the test on Rattus norvegicus [7] it was 400 ng/g. Besides, the Activity is 87.3 ng/g with Rattus norvegicus [8]; 5158 ng/g in the test with Rattus norvegicus [9]; less than 89.5 ng/g in the test on Rattus norvegicus [10]; 959 ng/g in the test with Rattus norvegicus [11]; 1008 ng/g with Rattus norvegicus [12]; 144 ng/g in the test with Rattus norvegicus [13]. In addition, in test [3], the IC50 (in general, the concentration that inhibits the measured activity by half) came out at 60.5 nM.
For `CCCN(CCC)[C@H]1Cc2c(O)cccc2C[C@@H]1C` (stereo in doubt; (-)-11), the Activity in the test on Rattus norvegicus [14] was 381 ng/g; in the test on Rattus norvegicus [15] it was 1039 ng/g; in the test with Rattus norvegicus [16], 136 ng/g; in the test on Rattus norvegicus [17], less than 4181 ng/g; in the test on Rattus norvegicus [18], less than 800 ng/g; in the test with Rattus norvegicus [19] it was 117 ng/g. Besides, the IC50 in test [3] worked out at 1680 nM.
In the case of `CCCN(CCC)[C@H]1Cc2c(O)cccc2C[C@H]1C` (stereo in doubt; (-)-15), the Activity with Rattus norvegicus [20] was 5282 ng/g; with Rattus norvegicus [21], less than 521 ng/g; in the test on Rattus norvegicus [22] it was 4439 ng/g; in the test with Rattus norvegicus [23], less than 88.3 ng/g; with Rattus norvegicus [24], less than 120 ng/g; in the test on Rattus norvegicus [25], 1080 ng/g. For the same compound, the Activity in the test with Rattus norvegicus [26] is 1241 ng/g; in the test with Rattus norvegicus [27] it was 1133 ng/g; in the test on Rattus norvegicus [28], less than 45.8 ng/g; in the test with Rattus norvegicus [29], 96.6 ng/g; in the test on Rattus norvegicus [30] it was 163 ng/g; in the test on Rattus norvegicus [31], 1001 ng/g. For the same compound, the Activity was 1065 ng/g in the test with Rattus norvegicus [32]; less than 65.4 ng/g in the test with Rattus norvegicus [33]; 4751 ng/g in the test on Rattus norvegicus [34]; less than 463 ng/g with Rattus norvegicus [35]; 396 ng/g in the test with Rattus norvegicus [36]; 1094 ng/g in the test with Rattus norvegicus [37]. In addition, the IC50 in test [3] was determined as 486 nM.
